Values after ≈ are worked out from the molar mass of the structure shown.
Experiments:
Format in all cases: physicochemical
[1] = Solubility of the compound in 5 % DMF by UV/visible spectroscopy
Outline: (§1)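 The compound was diluted from a 10 mM aqueous stock of its HCl salt into 10 mM citrate-phosphate buffer, pH 6.5, containing the organic solvent at the stated % (v/v). Samples were centrifuged, and soluble material was read by UV absorbance at 252 nm. The pellet was resuspended in pure solvent and read as a check. Values are the mean of four independent measurements.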

[2] = Solubility of the compound in 5 % PEG5000 by UV/visible spectroscopy; outline: as §1
[3] = Solubility of the compound in 10 % MeOH by UV/visible spectroscopy; outline: as §1
[4] = Solubility of the compound in 5 % DMSO by UV/visible spectroscopy; outline: as §1
[5] = Solubility of the compound in 5 % MeOH by UV/visible spectroscopy; outline: as §1
[6] = Solubility of the compound in 2.5 % DMF by UV/visible spectroscopy; outline: as §1
[7] = Solubility of the compound in 5 % PEG3350 by UV/visible spectroscopy; outline: as §1
[8] = Solubility of the compound in 10 % PEG3350 by UV/visible spectroscopy; outline: as §1
[9] = Solubility of the compound in 2.5 % DMSO by UV/visible spectroscopy; outline: as §1
[10] = Solubility of the compound in 10 % DMF by UV/visible spectroscopy; outline: as §1
[11] = Solubility of the compound in 10 % glycerol by UV/visible spectroscopy; outline: as §1
[12] = Solubility of the compound in 2.5 % glycerol by UV/visible spectroscopy; outline: as §1
[13] = Solubility of the compound in 2.5 % MeOH by UV/visible spectroscopy; outline: as §1
[14] = Solubility of the compound in citrate-phosphate buffer at pH 6.5
Outline: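 The compound was diluted from a 10 mM aqueous stock (pH about 1) into 10 mM citrate-phosphate buffer, pH 6.5, with no organic cosolvent. After centrifugation, soluble material was quantified by UV absorbance at 252 nm. The resuspended precipitate was also measured. Values are the mean of four independent measurements.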

[15] = Solubility of the compound in 10 % DMSO by UV/visible spectroscopy; outline: as §1
[16] = Solubility of the compound in 5 % glycerol by UV/visible spectroscopy; outline: as §1
[17] = Solubility of the compound in 10 % PEG5000 by UV/visible spectroscopy; outline: as §1
[18] = Solubility of the compound in 2.5 % PEG5000 by UV/visible spectroscopy; outline: as §1

Cc1cc2occ(CN(C)CCN(C)Cc3cn(-c4cccc(C(F)(F)F)c4)c4ccccc34)c(=O)c2cc1C showed a solubility [1] of 58 µM (≈ 31.8 µg/mL), a solubility [2] of 97 µM (≈ 53.1 µg/mL) and a solubility [3] of 83 µM (≈ 45.5 µg/mL). The solubility [4] was 52 µM (≈ 28.5 µg/mL), the solubility [5] was 58 µM (≈ 31.8 µg/mL) and the solubility [6] was 35 µM (≈ 19.2 µg/mL). For the same compound, the solubility [7] was 84 µM (≈ 46 µg/mL), the solubility [8] was 96 µM (≈ 52.6 µg/mL) and the solubility [9] was 33 µM (≈ 18.1 µg/mL). For the same compound, the solubility [10] was 82 µM (≈ 44.9 µg/mL), the solubility [11] was 28 µM (≈ 15.3 µg/mL) and the solubility [12] was 15 µM (≈ 8.21 µg/mL). For the same compound, the solubility [13] was 37 µM (≈ 20.3 µg/mL), the solubility [14] was 10 µM (≈ 5.48 µg/mL) and the solubility [15] was 79 µM (≈ 43.3 µg/mL). The solubility [16] was 19 µM (≈ 10.4 µg/mL), the solubility [17] was over 100 µM and the solubility [18] was 90 µM (≈ 49.3 µg/mL).
